Reference: ChEMBL document CHEMBL1130028, “A comparison of structure-activity relationships between spermidine and spermine analogue antineoplastics” (J Med Chem, 1997)

Columns and labels:
[1] = target: Spermidine/spermine N(1)-acetyltransferase (SAT) (Mus musculus) (UniProt Q6P8J2+P48026); experiment: Effect on Spermidine/Spermine-Acetyltransferase (SSAT ) at 10 uM at 48 hour in L1210 cells; format: functional, cell-based
Procedure, shortened: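 L1210 cells were exposed to 10 μM triamine for 48 h. SSAT activity was taken as [14C]N1-acetylspermidine formed from spermidine and [14C]acetyl-CoA, given as percent of untreated control. DENSPM-treated cells served as positive control. Values are the mean of at least three experiments.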

[2] = target: T1, S-adenosylmethionine decarboxylase proenzyme 1 (Mus musculus) (UniProt P0DMN7); experiment: Effect on S-Adenosyl-methionine decarboxylase (AdoMetDC) tested at 1 uM at 6 hour in L1210 cells; format: functional, cell-based
T1 sequence (whole entry): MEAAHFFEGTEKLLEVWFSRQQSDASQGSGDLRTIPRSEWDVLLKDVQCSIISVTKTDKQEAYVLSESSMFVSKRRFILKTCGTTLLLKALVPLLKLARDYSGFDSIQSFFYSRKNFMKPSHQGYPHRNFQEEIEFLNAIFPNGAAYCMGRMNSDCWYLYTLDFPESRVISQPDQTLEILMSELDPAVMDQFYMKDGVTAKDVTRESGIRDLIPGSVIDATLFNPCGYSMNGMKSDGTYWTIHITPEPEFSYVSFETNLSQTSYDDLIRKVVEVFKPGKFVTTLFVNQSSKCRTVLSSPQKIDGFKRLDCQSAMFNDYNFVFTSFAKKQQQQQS
Procedure, shortened: (§1)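 L1210 cells were exposed to 1 μM analogue, for 4 h (ODC) or 6 h (AdoMetDC). Activity was measured as 14CO2 released from [14C]carboxyl-labelled L-ornithine (ODC) or S-adenosyl-L-methionine (AdoMetDC) and given as percent of untreated control. Each run included DEHSPM-treated positive controls. Values are the mean of at least three experiments.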

L1210 [3] = experiment: Percentage of spermine (after 48 hr exposure to 500 uM) in L1210 cells.; format: functional, Mus musculus
Procedure, shortened: (§2)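 Log-phase L1210 cells were treated for 48 h with analogue at two concentrations. Cells were washed twice in cold RPMI-1640 and extracted with 0.6 N HClO4. Putrescine, spermidine and spermine were quantified by HPLC of dansyl derivatives and given as percent of untreated controls. Runs were in triplicate with untreated controls.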

L1210 [4] = experiment: Percentage of spermidine (after 48 hr exposure to 500 uM) in L1210 cells.
[5] = Binding affinity values for polyamine transporter was determined
L1210 [6] = experiment: Percentage of spermine (after 48 hr exposure to 100 uM) in L1210 cells.; format: functional, Mus musculus; procedure, shortened: as §2
L1210 [7] = experiment: Percentage of putrescine (after 48 hr exposure to 100 uM) in L1210 cells.; format: functional, Mus musculus; procedure, shortened: as §2
L1210 [8] = experiment: Percentage of spermidine (after 48 hr exposure to 100 uM) in L1210 cells.
[9] = Effect on ornithine decarboxylase (ODC) tested at 1 uM at 4 hour in L1210 cells; format: functional, Mus musculus; procedure, shortened: as §1
L1210 [10] = experiment: Growth inhibitory activity against L1210 cells (96h); format: functional, cell-based; details: Mus musculus, L1210, 96 h
Procedure, shortened: (§3)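 Murine L1210 leukemia cells were kept in log growth in RPMI-1640 with 10% fetal calf serum or NuSerum, HEPES-MOPS buffer and 1 mM aminoguanidine. IC50 is the concentration giving 50% of untreated control growth, as the mean of at least two experiments.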

L1210 [11] = experiment: Growth inhibitory activity against L1210 cells (48h); format: functional, cell-based; details: Mus musculus, L1210, 48 h; procedure, shortened: as §3
L1210 [12] = experiment: Percentage of putrescine after 48 hr exposure to the compound (500 uM ) in L1210 cells; format: functional, Mus musculus; procedure, shortened: as §2
L1210 [13] = experiment: Intracellular levels in L1210 cells following 500 uM exposure.; format: functional, Mus musculus
Procedure, shortened: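 L1210 cells were grown 48 h in medium containing 500 μM analogue. Cellular contents were analysed by HPLC of dansyl derivatives and given as pmol/10^6 cells, as parent drug and metabolites with the % of total drug in the cell.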

[14] = The chronic lethal dose administered as intraperitoneal injection in mice; format: ADME; details: mouse, in vivo, ip
Procedure, shortened: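 Female CD-1 mice, 10–12 weeks old. Analogue given as hydrochloride salt by ip injection three times daily for 6 days (18 doses). Appetite, weight and appearance monitored daily, and lethality scored 10 days after the final dose.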

L1210 [15] = experiment: Percentage of spermidine after 48 hr of exposure to the compound (100(3)uM ) in L1210 cells; format: functional, Mus musculus; procedure, shortened: as §2
L1210 [16] = experiment: Percentage of spermidine after 48 hr of exposure to the compound (500(15)uM ) in L1210 cells; format: functional, Mus musculus; procedure, shortened: as §2
L1210 [17] = experiment: Percentage of putrescine after 48 hr exposure to the compound (100(3)uM ) in L1210 cells; format: functional, Mus musculus; procedure, shortened: as §2
L1210 [18] = experiment: Percentage of spermine after 48 hr exposure to the compound (500(15)uM ) in L1210 cells; format: functional, Mus musculus
Procedure, shortened: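 Log-phase murine L1210 leukemia cells (RPMI-1640, 10% fetal calf serum or NuSerum, HEPES-MOPS buffer, 1 mM aminoguanidine) exposed 48 h to analogue at two concentrations. Cells washed twice in cold RPMI-1640 and extracted with 0.6 N HClO4. Spermine in extracts quantified by HPLC of DANSYL derivatives and expressed as percent of untreated controls. Triplicate flasks per condition.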

L1210 [19] = experiment: Percentage of putrescine after 48 hr exposure to the compound (500(15)uM ) in L1210 cells; format: functional, Mus musculus; procedure, shortened: as §2

Spermidine/spermine N(1)-acetyltransferase (SAT) (Mus musculus), sequence (P48026 whole entry, looked up): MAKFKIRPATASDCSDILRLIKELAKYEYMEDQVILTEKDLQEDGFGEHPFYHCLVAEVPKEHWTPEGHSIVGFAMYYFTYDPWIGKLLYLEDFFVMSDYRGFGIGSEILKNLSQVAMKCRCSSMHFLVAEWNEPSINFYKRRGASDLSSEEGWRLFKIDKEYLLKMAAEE
Spermidine/spermine N(1)-acetyltransferase (SAT) (Mus musculus), sequence (Q6P8J2 whole entry, looked up): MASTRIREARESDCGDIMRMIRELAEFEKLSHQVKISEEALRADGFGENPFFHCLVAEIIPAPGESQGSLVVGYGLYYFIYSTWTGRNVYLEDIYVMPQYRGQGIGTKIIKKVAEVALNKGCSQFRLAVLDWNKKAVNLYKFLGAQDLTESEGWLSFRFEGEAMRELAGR

| SMILES | SSAT [1] [%] | AdoMetDC [2] [%] | Ki [5] [µM] | IC50 (L1210 [10]) [µM] | IC50 (L1210 [11]) [µM] | Polyamine (L1210 [3]) [%] | Spermidine % (L1210 [4]) [%] | Polyamine (L1210 [6]) [%] | Polyamine (L1210 [7]) [%] | Spermidine % (L1210 [8]) [%] | ODC [9] [%] | Polyamine (L1210 [12]) [%] | Picoequivalents of amine/10e6 cells (L1210 [13]) | LD50 [14] [mg/kg/day] | Polyamine (L1210 [15]) [%] | Polyamine (L1210 [16]) [%] | Polyamine (L1210 [17]) [%] | Polyamine (L1210 [18]) [%] | Polyamine (L1210 [19]) [%] |
| --- | --- | --- | --- | --- | --- | --- | --- | --- | --- | --- | --- | --- | --- | --- | --- | --- | --- | --- | --- |
| CCNCCCNCCCCN | 430 | 58 | 8.6 | 4 | > 100 | 53 | 14 | 80 | 0 | 25 | 10 | 0 | 16990 |  |  |  |  |  |  |
| CCNCCCCNCCCN | 400 | 54 | 7 | 40 | > 100 | 61 | 15 | 84 | 0 | 26 | 17 | 0 | 17990 |  |  |  |  |  |  |
| CCNCCCCCNCCCCNCCCCCNCC |  |  |  |  | 0.4 |  |  |  |  |  |  |  |  | 36 |  |  |  |  |  |
| NCCCCNCCCCN | 430 | 54 | 3.4 | 3 | > 100 | 21 | 2 | 32 | 0 | 4 | 11 |  |  |  |  |  |  |  |  |
| CNCCCNCCCNC | 250 | 41 | 60 | 4.8 | > 100 | 48 | 6 | 58 | 0 | 9 | 17 | 0 | 18400 |  |  |  |  |  |  |
| CNCCCCNCCCNC | 270 | 68 | 5.1 | 1.7 | > 100 | 54 | 0 | 58 | 0 | 5 | 22 | 0 | 16090 |  |  |  |  |  |  |
| CCCNCCCCNCCCCNCCC | 420 | 123 | 67 | 6 | > 100 |  | 7 |  | 0 | 19 | 86 | 0 | 15990 |  |  |  |  |  |  |
| NCCCCNCCCN [SPERMIDINE] | 160 | 43 | 2.2 | > 100 | > 100 |  |  |  | 0 |  | 16 | 0 |  |  |  |  |  |  |  |
| CCNCCCCNCCCCCNCCCCNCC |  |  |  |  |  |  |  |  |  |  |  |  |  | 48 |  |  |  |  |  |

Further molecules by falling Ki [5], results first:

| SSAT [1] [%] | AdoMetDC [2] [%] | Ki [5] [µM] | IC50 (L1210 [10]) [µM] | IC50 (L1210 [11]) [µM] | SMILES | Polyamine (L1210 [3]) [%] | Spermidine % (L1210 [4]) [%] | Polyamine (L1210 [6]) [%] | Polyamine (L1210 [7]) [%] | Spermidine % (L1210 [8]) [%] | ODC [9] [%] | Polyamine (L1210 [12]) [%] | Picoequivalents of amine/10e6 cells (L1210 [13]) | LD50 [14] [mg/kg/day] | Polyamine (L1210 [15]) [%] | Polyamine (L1210 [16]) [%] | Polyamine (L1210 [17]) [%] | Polyamine (L1210 [18]) [%] | Polyamine (L1210 [19]) [%] |
| --- | --- | --- | --- | --- | --- | --- | --- | --- | --- | --- | --- | --- | --- | --- | --- | --- | --- | --- | --- |
| 220 | 99 | 125 | 60 | > 100 | CCCNCCCNCCCNCCC |  | 71 | 96 | 70 | 76 | 100 | 68 | 15010 |  |  |  |  |  |  |
| 90 | 123 | 87 | 6 | > 100 | CCCNCCCCCNCCCCCNCCC |  | 69 | 97 | 59 | 73 | 73 | 51 | 13910 |  |  |  |  |  |  |
| 80 | 86 | 75 | 1.2 | 100 | CCCNCCCCCNCCCCNCCC |  | 31 |  | 0 | 40 | 83 | 0 | 15150 |  |  |  |  |  |  |
| 390 | 58 | 34 | > 100 | > 100 | CCNCCCNCCCN |  |  |  |  |  | 42 |  |  |  |  |  |  |  |  |
| 470 | 38 | 33 | 100 | > 100 | CCCNCCCNCCCN | 49 | 15 | 56 | 0 | 29 | 33 | 0 | 17710 |  |  |  |  |  |  |
| 1030 | 107 | 26 | 33 | > 100 | CCCNCCCCNCCCNCCC |  |  |  |  |  | 75 |  | 15330 |  | 35 | 12 | 6 | 99 | 0 |
| 90 | 88 | 14 | 0.4 | 100 | NCCCCCNCCCCCN | 20 | 0 | 33 | 0 | 0 | 16 | 0 |  |  |  |  |  |  |  |
| 500 | 64 | 8.5 | 55 | > 100 | CCCNCCCCNCCCN | 95 | 16 |  | 0 | 33 | 14 | 0 | 19590 |  |  |  |  |  |  |
| 510 | 86 | 5.5 | 0.9 | > 100 | CNCCCCNCCCCNC |  | 0 |  | 0 | 3 | 20 | 0 | 20340 |  |  |  |  |  |  |
| 570 | 59 | 5 | 0.6 | 100 | CCCNCCCCNCCCCN | 66 | 0 | 82 | 0 | 2 | 20 | 0 | 20550 |  |  |  |  |  |  |
| 1200 | 56 | 3 | 28 | > 100 | CCCNCCCNCCCCN | 72 | 15 | 90 | 0 | 25 | 18 | 0 | 18250 |  |  |  |  |  |  |
| 410 | 57 | 1.4 | 0.18 | > 100 | NCCCCCNCCCCN | 35 | 0 | 53 | 0 | 1 | 19 |  |  |  |  |  |  |  |  |
